Results on 7 compounds are retold here after ChEMBL document CHEMBL2311266, “Isolation and identification of β-hematin inhibitors from Flacourtia indica as promising antiplasmodial agents” (Eur J Med Chem, 2013).

Data set [1] deals with Plasmodium falciparum. As to the kind of experiment: Antiplasmodial activity against chloroquine-resistant Plasmodium falciparum K1 after 72 hrs by SYBR green assay. As to conditions: K1, 72 h. In kind it is functional, organism-based. In outline:
(§1)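 Compounds dissolved in DMSO (5 mg/mL or 10 mM stock), two-fold serial dilutions. Asynchronous culture (>80% rings) at 1.0% cell suspension, 0.8% parasitemia, 72 h at 37 °C under 5% CO₂/air. Lysis buffer with 2× SYBR Green I added, 1 h at 37 °C. Fluorescence read at 485/530 nm. IC50 by logistic regression of dose-response curves, three replicates, chloroquine reference.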

Data set [2] is described as follows: Cytotoxicity against african green monkey Vero cells after 72 hrs by MTT assay. The class given is cell-based. Particulars: chlorocebus sabaeus. In short, it runs like this:
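Vero cells (1 × 10⁴) exposed to serial dilutions of test agents for 72 h; viability read by MTT. Three replicates; CC50 from non-linear regression of dose-response curves.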

Data set [3] deals with Plasmodium falciparum. As to the kind of experiment: Antiplasmodial activity against chloroquine-sensitive Plasmodium falciparum 3D7 after 72 hrs by SYBR green assay. In kind it is functional, organism-based. Particulars: 3D7, 72 h. In outline: as §1
Data set [4] can be described thus: Selectivity index, ratio of CC50 for african green monkey Vero cells to IC50 for Plasmodium falciparum 3D7. In kind it is functional. In outline: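 SI = CC50 (Vero, MTT, 72 h) / IC50 against P. falciparum 3D7. […] Read-out SYBR Green I fluorescence (ex 485, em 530 nm), logistic regression, triplicate.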
The subject of data set [5] is Plasmodium yoelii. As to the kind of experiment: Antimalarial activity against Plasmodium yoelii infected in Swiss mouse assessed as inhibition of beta-hematin formation in plasma after 16 hrs by spectrophotometric analysis. The class given is functional, organism-based. In short, it runs like this: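 P. yoelii-infected male Swiss mice (15-20 g; 1×10^5 infected RBCs); blood at 50% parasitemia taken in 2.0% citrate, plasma used. Mix: 100 mM sodium acetate pH 5.1, 50 µL plasma, 100 µM hemin, 1–50 µg compound per 1.0 mL; 37 °C 16 h shaking, triplicate. Pellet washed (Tris-SDS, water), dissolved in NaOH, A400; IC50 by non-linear regression.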

Data set [6] is described as follows: Inhibition of H2O2-induced hemin degradation at 20 uM incubated for 10 mins prior to H2O2-induction measured after 30 mins by spectrophotometric analysis relative to control.

Regarding `O=C(OC[C@H]1O[C@@H](Oc2ccc(O)cc2CO)[C@H](O)[C@@H](O)[C@@H]1O)c1ccccc1` [POLIOTHYRSOSIDE], the IC50 in data set [1] was > 25 µM; in data set [3] it was 8.1 µM; in data set [5] it was > 50 µM. In data set [2], the midpoint of cytotoxicity, the CC50 at 72 h, lay at 136 µM. Also, the “Ratio CC50/IC50” value in data set [4] is on record as 16.8.

`O=C(O[C@H]1[C@H](Oc2ccc(O)cc2COC(=O)[C@@]2(O)[C@H](O)C=CC(=O)[C@@H]2O)O[C@H](CO)[C@@H](O)[C@@H]1O)c1ccccc1`: the IC50 in data set [1] is > 5 µM; in data set [3], 4.4 µM; in data set [5], > 50 µM. The compound also returned a 50% cytotoxic concentration (CC50) at 72 h in data set [2] of 77.3 µM. Besides, the “Ratio CC50/IC50” value in data set [4] is given as 17.6.

For the compound `CCN(CC)CCCC(C)Nc1ccnc2cc(Cl)ccc12` (stereo not given) [CHLOROQUINE], the CC50 at 72 h in data set [2] stood at 126 µM. The IC50 in data set [5] stood at 7.7 µM. The inhibition in data set [6] came out at 53.5%.

Consider `O=C1C[C@@H](c2ccc(O)c(O)c2)c2c(O)cc3c(c2O1)C[C@H](O)[C@@H](c1ccc(O)c(O)c1)O3`, for which the IC50 in data set [1] is > 5 µM; in data set [3] it was 1.1 µM; in data set [5], 10.1 µM. The CC50 at 72 h in data set [2] is 200 µM. In addition, the “Ratio CC50/IC50” value in data set [4] was found to be 181.8. In addition, the inhibition in data set [6] amounted to 23%.

In the case of `O=c1cc2c3c(cc4c(c3o1)C[C@H](O)[C@@H](c1ccc(O)c(O)c1)O4)Oc1cc(O)c(O)cc1-2` [MURURIN A], the IC50 stood at 1.3 µM in data set [1], 1.2 µM in data set [3] and 8.3 µM in data set [5]. The same compound returned a CC50 at 72 h in data set [2] of 58.5 µM. Also, the “Ratio CC50/IC50” value in data set [4] is listed as 48.7. The compound also had an inhibition in data set [6] of 37.5%.

Turning to `O=C(OC[C@H]1O[C@@H](Oc2ccc(O)cc2COC(=O)[C@@]2(O)[C@H](O)C=CC(=O)[C@@H]2O)[C@H](O)[C@@H](O)[C@@H]1O)c1ccccc1`, the IC50 in data set [1] was > 5 µM; in data set [3] it was 3.6 µM; in data set [5], > 50 µM. This compound showed a CC50 at 72 h in data set [2] of 118 µM. Moreover, in data set [4], the “Ratio CC50/IC50” value is on record as 32.9.

For `COc1cc(-c2cc(=O)c3c(O)cc(O[C@@H]4O[C@H](CO)[C@@H](O)[C@H](O)[C@H]4O)cc3o2)ccc1O`, the concentration for half-maximal inhibition (IC50) is > 5 µM in data set [1], 4.4 µM in data set [3] and > 50 µM in data set [5]. Also, the CC50 at 72 h in data set [2] turned out to be 200 µM. In addition, in data set [4], the “Ratio CC50/IC50” value is 45.4.
